≈ marks a conversion by molar mass, not a printed value. Calls of active or inactive are those of the source. The rule behind the calls is not given here.
Legend:
Staphylococcus aureus [1] = test: Antibacterial activity against Staphylococcus aureus NCTC 8325 harboring genetic deletion of mepRA gene and carrying expression vector pG154 with mepA gene after 16 to 20 hrs by broth microdilution method in presence of anhydrous tetracycline; assay type: functional
Summary of the method: (§1)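 Broth microdilution in cation-adjusted MHB containing anhydrous tetracycline at 100 ng/ml final to induce the pG154 expression vector. Twofold DMSO compound dilutions were used (2% DMSO final) with 1 × 10^4 cells per well. Incubation was 37 °C for 16–20 h, and absorbance was read at 600 nm.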

Staphylococcus aureus [2] = test: Antibacterial activity against Staphylococcus aureus NCTC 8325 harboring genetic deletion of mepRA gene after 16 to 20 hrs by broth microdilution method; assay type: functional
Summary of the method: (§2)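 Broth microdilution in cation-adjusted Mueller Hinton broth. Compounds were serially diluted twofold in DMSO at 50-fold final strength (2% DMSO final). The inoculum was 1 × 10^4 cells per well. Plates were incubated at 37 °C for 16–20 h, and growth was read as absorbance at 600 nm.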

[3] = Dissociation constant, pKa of the compound; assay type: physicochemical
Staphylococcus aureus [4] = test: Antibacterial activity against MBX-1090-resistant Staphylococcus aureus isolate d20A1 carrying shuttle vector pMC-SK after 16 to 20 hrs by broth microdilution method; assay type: functional; summary of the method: as §2
[5] = Selectivity ratio of MIC for MBX-1090-resistant Staphylococcus aureus isolate d20A1 to MIC for Staphylococcus aureus NCTC 8325; assay type: functional
Summary of the method: (§3)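 Ratio of resistant-mutant MIC to NCTC 8325 MIC. Both MICs came from broth microdilution in cation-adjusted MHB with 2% DMSO final and 1 × 10^4 cells per well, incubated at 37 °C for 16–20 h and read at 600 nm.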

Staphylococcus aureus [6] = test: Antibacterial activity against Staphylococcus aureus NCTC 8325 harboring genetic deletion of mepRA gene and carrying expression vector pG154 after 16 to 20 hrs by broth microdilution method in presence of anhydrous tetracycline; assay type: functional; summary of the method: as §1
Staphylococcus aureus [7] = test: Downregulation of ribE gene expression in MBX-1090-resistant Staphylococcus aureus isolate d20A1 at 0.8 ug/ml by RT-PCR analysis relative to wild type; assay type: functional
Staphylococcus aureus [8] = test: Antibacterial activity against Staphylococcus aureus NCTC 8325 after 16 to 20 hrs by broth microdilution method; assay type: functional; summary of the method: as §2
Staphylococcus aureus [9] = test: Upregulation of mepR gene expression in MBX-1090-resistant Staphylococcus aureus isolate d20A1 at 0.8 ug/ml by RT-PCR analysis relative to wild type; assay type: functional
Staphylococcus aureus [10] = test: Antibacterial activity against Staphylococcus aureus NCTC 8325 carrying shuttle vector pMC-SK with mepR gene after 16 to 20 hrs by broth microdilution method; assay type: functional; summary of the method: as §2
Staphylococcus aureus [11] = test: Upregulation of mepA gene expression in MBX-1090-resistant Staphylococcus aureus isolate d20A1 at 0.8 ug/ml by RT-PCR analysis relative to wild type; assay type: functional
Staphylococcus aureus [12] = test: Downregulation of ribA gene expression in MBX-1090-resistant Staphylococcus aureus isolate d20A1 at 0.8 ug/ml by RT-PCR analysis relative to wild type; assay type: functional
Staphylococcus aureus [13] = test: Antibacterial activity against Staphylococcus aureus NCTC 8325 carrying shuttle vector pMC-SK after 16 to 20 hrs by broth microdilution method; assay type: functional; summary of the method: as §2
Staphylococcus aureus [14] = test: Downregulation of protein A gene expression in MBX-1090-resistant Staphylococcus aureus isolate d20A1 at 0.8 ug/ml by RT-PCR analysis relative to wild type; assay type: functional
Staphylococcus aureus [15] = test: Antibacterial activity against Staphylococcus aureus NCTC 8325 after 16 to 20 hrs by broth microdilution method in presence of efflux pump inhibitor reserpine; assay type: functional
Summary of the method: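 Broth microdilution in cation-adjusted MHB with reserpine at 20 µg/ml final in the medium as efflux inhibitor. Twofold DMSO dilutions were made (2% DMSO final) with 1 × 10^4 cells per well. Incubation was 37 °C for 16–20 h, with growth read at 600 nm.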

Staphylococcus aureus [16] = test: Antibacterial activity against Staphylococcus aureus NCTC 8325 carrying expression vector pG154 after 16 to 20 hrs by broth microdilution method; assay type: functional; summary of the method: as §2
Staphylococcus aureus [17] = test: Antibacterial activity against Staphylococcus aureus NCTC 8325 carrying expression vector pG154 with mepA gene after 16 to 20 hrs by broth microdilution method; assay type: functional; summary of the method: as §2
Staphylococcus aureus [18] = test: Antibacterial activity against Staphylococcus aureus NCTC 8325 carrying expression vector pG154 with mepA gene after 16 to 20 hrs by broth microdilution method in presence of anhydrous tetracycline; assay type: functional; summary of the method: as §1
Staphylococcus aureus [19] = test: Antibacterial activity against Staphylococcus aureus NCTC 8325 carrying expression vector pG154 after 16 to 20 hrs by broth microdilution method in presence of anhydrous tetracycline; assay type: functional; summary of the method: as §1
Staphylococcus aureus [20] = test: Induction of mepR gene expression in Staphylococcus aureus NCTC 8325 at 0.8 ug/ml by RT-PCR analysis; assay type: functional, organism-based
Staphylococcus aureus [21] = test: Antibacterial activity against Staphylococcus aureus NCTC 8325 harboring genetic deletion of mepR gene after 16 to 20 hrs by broth microdilution method; assay type: functional; summary of the method: as §2
Staphylococcus aureus [22] = test: Antibacterial activity against Staphylococcus aureus NCTC 8325 harboring genetic deletion of mepRA gene and carrying expression vector pG154 with mepA gene after 16 to 20 hrs by broth microdilution method; assay type: functional; summary of the method: as §2
Staphylococcus aureus [23] = test: Antibacterial activity against Staphylococcus aureus NCTC 8325 harboring genetic deletion of mepRA gene and carrying expression vector pG154 after 16 to 20 hrs by broth microdilution method; assay type: functional; summary of the method: as §2
Staphylococcus aureus [24] = test: Upregulation of mepB gene expression in MBX-1090-resistant Staphylococcus aureus isolate d20A1 at 0.8 ug/ml by RT-PCR analysis relative to wild type; assay type: functional
[25] = Selectivity ratio of MIC for MBX-1090-resistant Staphylococcus aureus isolate d20B1 to MIC for Staphylococcus aureus NCTC 8325; assay type: functional; summary of the method: as §3
[26] = Selectivity ratio of MIC for MBX-1090-resistant Staphylococcus aureus isolate d20C1 to MIC for Staphylococcus aureus NCTC 8325; assay type: functional; summary of the method: as §3
Staphylococcus aureus [27] = test: Downregulation of ribH gene expression in MBX-1090-resistant Staphylococcus aureus isolate d20A1 at 0.8 ug/ml by RT-PCR analysis relative to wild type; assay type: functional
Staphylococcus aureus [28] = test: Upregulation of conventional hypothetical protein mRNA expression in MBX-1090-resistant Staphylococcus aureus isolate d20A1 at 0.8 ug/ml by RT-PCR analysis relative to wild type; assay type: functional
Staphylococcus aureus [29] = test: Downregulation of ribD gene expression in MBX-1090-resistant Staphylococcus aureus isolate d20A1 at 0.8 ug/ml by RT-PCR analysis relative to wild type; assay type: functional
Staphylococcus aureus [30] = test: Induction of mepA gene expression in Staphylococcus aureus NCTC 8325 at 0.8 ug/ml by RT-PCR analysis; assay type: functional, organism-based
Summary of the method: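 NCTC 8325 diluted 1/200 in TSB and grown at 37 °C (250 rpm) to OD600 0.3. 5 ml aliquots exposed 3 h to compound or DMSO (2% final), triplicate cultures pooled. RNA was DNase-treated and 1 µg primed with random hexamers for cDNA, with a no-RT control. mepA signal normalized to rho, untreated set to 1. Mean of three experiments ± SD.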

Staphylococcus aureus [31] = test: Antibacterial activity against MBX-1090-resistant Staphylococcus aureus isolate d20A1 carrying shuttle vector pMC-SK with mepR gene after 16 to 20 hrs by broth microdilution method; assay type: functional; summary of the method: as §2
Staphylococcus aureus [32] = test: microbe, parasite or virus in culture; details: isolate d20A1

## C(=C\c1cc2ccc(C3=NCCN3)cc2[nH]1)/c1cc2ccc(C3=NCCN3)cc2[nH]1
Staphylococcus aureus [1]
  MIC: 4 µg/mL
Staphylococcus aureus [2]
  MIC: 1 µg/mL (≈ 2.53 µM)
[3]
  pKa: 9.6
Staphylococcus aureus [4]
  MIC: 8 µg/mL (≈ 20.3 µM)
[5]
  Selectivity ratio: 8
Staphylococcus aureus [6]
  MIC: 1 µg/mL
Staphylococcus aureus [7]
  fold change (FC): 2.6
Staphylococcus aureus [8]
  MIC: 1 µg/mL (≈ 2.53 µM)
Staphylococcus aureus [9]
  fold change (FC): 1.7
Staphylococcus aureus [10]
  MIC: 1 µg/mL (≈ 2.53 µM)
Staphylococcus aureus [11]
  fold change (FC): 2
Staphylococcus aureus [12]
  fold change (FC): 3
Staphylococcus aureus [13]
  MIC: 1 µg/mL (≈ 2.53 µM)
Staphylococcus aureus [14]
  fold change (FC): 3.1
Staphylococcus aureus [15]
  MIC: 0.5 µg/mL
Staphylococcus aureus [16]
  MIC: 1 µg/mL (≈ 2.53 µM)
Staphylococcus aureus [17]
  MIC: 1 µg/mL (≈ 2.53 µM)
Staphylococcus aureus [18]
  MIC: 8 µg/mL
Staphylococcus aureus [19]
  MIC: 1 µg/mL
Staphylococcus aureus [20]
  Activity: inactive
Staphylococcus aureus [21]
  MIC: 4 µg/mL (≈ 10.1 µM)
Staphylococcus aureus [22]
  MIC: 1 µg/mL (≈ 2.53 µM)
Staphylococcus aureus [23]
  MIC: 1 µg/mL (≈ 2.53 µM)
Staphylococcus aureus [24]
  fold change (FC): 1
[25]
  Selectivity ratio: 8
[26]
  Selectivity ratio: 8
Staphylococcus aureus [27]
  fold change (FC): 1.9
Staphylococcus aureus [28]
  fold change (FC): 15.3
Staphylococcus aureus [29]
  fold change (FC): 1.4
Staphylococcus aureus [30]
  Activity: inactive
Staphylococcus aureus [31]
  MIC: 1 µg/mL (≈ 2.53 µM)
Staphylococcus aureus [32]
  MIC: 8 µg/mL (≈ 20.3 µM)

Source: ChEMBL document CHEMBL1157072 (Bioorg Med Chem, 2010)
